Measurements from ChEMBL document CHEMBL1123396, “Glycine antagonists. Synthesis, structure, and biological effects of some bicyclic 5-isoxazolol zwitterions” (J Med Chem, 1986).

What was measured:
[1] = target: GABA-A receptor; anion channel; test: In vitro inhibition of [3H]GABA binding to Gamma-aminobutyric acid receptor from rat brain synaptic membranes.; type: cell membranes, Membrane
Summary of the method: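 Rat brain synaptic membranes (0.8–1.2 mg protein) incubated in triplicate in 50 mM Tris-citrate pH 7.1 with 5 nM [3H]GABA and various test concentrations, 15 min at 2 °C. Centrifugation at 48000g for 10 min, pellets rinsed twice with cold water, scintillation counting. Nonspecific binding (1 mM GABA) subtracted. IC50 by log-probit analysis of inhibition at at least four concentrations.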

GABA transporter = GABA transporter (Rattus norvegicus, UniProt P31647+P23978+P31646+P48056); test: In vitro inhibition of rat neuronal (synaptosomal) GABA uptake.; type: protein assay
Summary of the method: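 Crude rat whole-brain synaptosomes (homogenized in 0.32 M sucrose, 600g and 25000g spins at 4 °C) suspended in oxygenated phosphate medium. Preincubated 10 min at 25 °C with inhibitor, then [3H]GABA added to 50 nM final and incubated 10 min more. Rapid glass-fiber filtration, ice-cold buffer wash, scintillation counting.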

[2] = pKa value of the compound; type: physicochemical
Summary of the method: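 Potentiometric titration with 0.1 N NaOH to pH ca. 10, ionic strength held constant with 0.15 M KCl.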

SMILES: Oc1noc2c1CNCC2
- IC50 [1]: 72 µM

SMILES: Oc1onc2c1CCNCC2
- IC50 (GABA transporter): > 300 µM
- pKa [2]: 3.3
- IC50 [1]: 15 µM

SMILES: Oc1onc2c1CNCCC2
- IC50 (GABA transporter): > 300 µM
- pKa [2]: 2.6
- IC50 [1]: > 100 µM

SMILES: NCCC(N)C(=O)O (stereo unspecified)
- pKa [2]: 4
- IC50 [1]: 0.033 µM

SMILES: Oc1onc2c1CNCC2
- IC50 (GABA transporter): 130 µM
- pKa [2]: 3
- IC50 [1]: 100 µM

SMILES: Oc1noc2c1CCNCC2
- IC50 (GABA transporter): > 300 µM

SMILES: Oc1onc2c1CCCNC2
- IC50 (GABA transporter): > 300 µM
- pKa [2]: 2.5
- IC50 [1]: > 100 µM
